Shown is part of a subset that was picked to be rich in hits.
INS-1E rescue – rescue of cytokine-induced death in INS-1E beta cells; protection from cytokine-induced ATP loss, % at 10 µM; INS-1E cytokine-induced death, ATP luminescence, 48 h; normalised: neutral wells 0, positive control 100; hit rate 0.1% among 20,000; AID 488910;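 active = mean replicate protection from cytokine-induced ATP loss at least 50% and at least 75% of replicates each reaching 50%; inconclusive = meets only one of the two criteria, mean or replicate share; inactive = fails both the mean and replicate share criteria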
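Assay system: INS-1E rat insulinoma cells. Amount: 8000 cells per well. Medium: phenol-red-free RPMI with 5% fetal bovine serum. Reagent: IL-1β, TNF-α and IFN-γ cytokine mix. Doses: one compound concentration, pin transfer. Schedule: 48 h co-treatment, 10 min post-lysis read. Detection: CellTiter-Glo luminescence measuring cellular ATP.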
T cruzi HTS – blocks T. cruzi growth inside host cells. AID 651903. intracellular Trypanosoma cruzi in host cells, plate reader. hit rate 4.9% among 22,000. activity score (inhibition), % at 5.01 µM; in the data active = activity score above about 55%; inconclusive = no clear call, values can overlap the other calls;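 note: parasites and compound incubated about four days before reading; 0% = median of neutral control wells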
A1 apoptosis 2 – compounds inhibiting A1, read as caspase activation; 24,000 tested, under 10 active; MEF A1-2A-BIM cells, caspase-Glo luminescence, 3 h; percent of clofoctol response, DMSO zero; caspase activation, % (test concentration not listed); in the data active = caspase activation above about 5.9%; inconclusive = no clear call, values can overlap the other calls; inactive = below about 2.2%
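Test system – A1-2A-BIM-expressing MEF cells · Input – 2500 cells/well · Medium – RPMI-1640 growth medium with 10% FBS · Compound dosing – 50 nL pinned compound · Timing – 3 h compound exposure at 37 °C · Technique – Caspase-Glo luminescence (DEVD substrate) · Evaluation – Caspase-3/7 activity from luminescence increase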
* marks the source's active call; other numbers are inactive results; u = inconclusive; x = no result given.

SMILES | INS-1E rescue | T cruzi HTS | A1 apoptosis 2
C[C@H](CO)N1C[C@H](C)[C@@H](CN(C)Cc2ccc(C(=O)Nc3ccccc3N)cc2)Oc2ccc(N(C)C)cc2CC1=O | x | x | -0.8
C=CCNC(=O)[C@@H]1[C@H]2C(=O)O[C@H](c3ccccc3)[C@H](c3ccccc3)N2[C@H](c2ccc(O)cc2)[C@@]12C(=O)Nc1ccc(C#Cc3ccc(OC)cc3)cc12 | x | x | 0.0
COCCOC(=O)N1C(=O)[C@@]2(c3ccccc31)[C@H](C(N)=O)[C@H]1C(=O)O[C@H](c3ccccc3)[C@H](c3ccccc3)N1[C@@H]2c1ccc(OCCO)cc1 | x | x | -1.2
C[C@H](CO)N1C[C@H](C)[C@H](CN(C)C(=O)Nc2cccc3ccccc23)Oc2ncc(C#Cc3cccc(F)c3)cc2C1=O | x | 65.7* | x
C[C@@H]1CN([C@H](C)CO)C(=O)c2cc(NC(=O)NC3CCCCC3)ccc2O[C@@H]1CN(C)Cc1ccc2c(c1)OCO2 | 1.1 | -15.9 | 0.1
C=CCNC(=O)[C@H]1[C@@H]2C(=O)O[C@@H](c3ccccc3)[C@@H](c3ccccc3)N2[C@@H](c2ccc(O)cc2)[C@]12C(=O)N(C(=O)OCCOC)c1ccc(C#CC3=CCCCC3)cc12 | x | x | 1.4
O=C(O)CCCCCC(=O)N/N=C/c1cccnc1Br | 3.1 | -10.0 | 0.5
Cc1ccc(S(=O)(=O)Nc2ccc3c(c2)CC(=O)N([C@H](C)CO)C[C@@H](C)[C@@H](CN(C)S(=O)(=O)c2ccc(Cl)cc2)O3)cc1 | -9.7 | 66.3* | 0.2
C[C@H](CO)N1C[C@H](C)[C@H](CN(C)Cc2ccc(C(=O)Nc3ccccc3N)cc2)Oc2c(NC(=O)C3CC3)cccc2C1=O | -9.3 | 36.9 | x
COc1ccc(S(=O)(=O)Nc2ccc3c(c2)C(=O)N([C@H](C)CO)C[C@H](C)[C@@H](CN(C)C(=O)CCCN(C)C)OCCCC[C@H](C)O3)cc1 | x | x | -0.2
C[C@@H]1CN([C@@H](C)CO)C(=O)c2cccc(NC(=O)Nc3ccccc3)c2O[C@@H]1CN(C)Cc1ccc(Oc2ccccc2)cc1 | -43.6 | -16.4 | x
Cc1ccc(S(=O)(=O)Nc2ccc3c(c2)CC(=O)N([C@@H](C)CO)C[C@@H](C)[C@@H](CN(C)Cc2ccc(C(=O)Nc4ccccc4N)cc2)O3)cc1 | -0.4 | 63.5* | -1.1
C[C@H](CO)N1C[C@H](C)[C@H](CN(C)C(=O)Nc2ccc(C(F)(F)F)cc2)Oc2c(NC(=O)NC3CCCCC3)cccc2C1=O | -26.2 | 74.5* | 0.9
C[C@H]1CN([C@@H](C)CO)C(=O)c2cccc(NC(=O)c3ccc(-c4nccs4)cc3)c2O[C@H]1CN(C)Cc1ccc(C(=O)Nc2ccccc2N)cc1 | -15.4 | 71.4* | -2.5
C[C@@H]1CN([C@@H](C)CO)C(=O)c2cccc(NC(=O)C3CC3)c2O[C@@H]1CN(C)Cc1ccc(C(=O)Nc2ccccc2N)cc1 | 58.6* | 25.9 | x
C[C@@H]1CN([C@@H](C)CO)C(=O)Cc2cc(NC(=O)CCN3CCOCC3)ccc2O[C@@H]1CN(C)C(=O)Nc1ccccc1 | -3.6 | -19.0 | 1.3
C[C@@H]1CN([C@@H](C)CO)C(=O)c2cccc(NC(=O)Nc3ccc(F)cc3)c2O[C@H]1CN(C)C | 6.4 | -4.5 | -0.4
Cc1noc(C)c1NC(=O)Nc1ccc2c(c1)CC(=O)N([C@@H](C)CO)C[C@@H](C)[C@@H](CN(C)C(=O)Nc1c(C)noc1C)O2 | 2.6 | -6.1 | x
Cc1cccc(CN(C)C[C@@H]2Oc3ncc(-c4ccccc4)cc3C(=O)N([C@H](C)CO)C[C@@H]2C)c1 | x | 29.3 | 0.5
OCc1ccc(COc2ccc3ccncc3c2)cc1 | x | x | -2.0
Cc1ccc(S(=O)(=O)Nc2ccc3c(c2)CC(=O)N([C@@H](C)CO)C[C@H](C)[C@@H](CN(C)S(=O)(=O)c2ccc(C)cc2)O3)cc1 | 1.6 | -5.8 | x
C[C@H]1CCCCO[C@H](CN(C)S(=O)(=O)c2ccc(Cl)cc2)[C@@H](C)CN([C@@H](C)CO)C(=O)c2cc(NS(=O)(=O)c3ccccc3)ccc2O1 | x | x | -0.8
C[C@@H]1CCCCO[C@H](CN(C)C(=O)Nc2ccc(C(F)(F)F)cc2)[C@H](C)CN([C@@H](C)CO)C(=O)c2cc(NC(=O)Nc3ccc4c(c3)OCO4)ccc2O1 | x | x | -0.5
COc1ccc(NC(=O)Nc2ccc3c(c2)CC(=O)N([C@@H](C)CO)C[C@H](C)[C@@H](CN(C)Cc2ccc(C(=O)Nc4ccccc4N)cc2)O3)cc1 | -6.3 | 62.7* | -0.9
COc1ccc(S(=O)(=O)N(C)C[C@@H]2Oc3c(NC(=O)Nc4ccc(C(F)(F)F)cc4)cccc3C(=O)N([C@@H](C)CO)C[C@H]2C)cc1 | -6.9 | 2.1 | -1.6
SMILES | INS-1E rescue | T cruzi HTS | A1 apoptosis 2
NC(=O)NCC#Cc1ccc2c(c1)[C@]1(C(=O)N2)[C@H](C(=O)N2CCCCCCC2)[C@H]2C(=O)O[C@H](c3ccccc3)[C@H](c3ccccc3)N2[C@@H]1c1ccc(O)cc1 | x | x | 0.6
C[C@H]1CN([C@@H](C)CO)C(=O)c2cccc(NC(=O)c3nc4ccccc4s3)c2O[C@@H]1CN(C)S(=O)(=O)c1ccc(F)cc1 | -20.4 | 67.4* | -0.4
C[C@H](CO)N1C[C@H](C)[C@H](CN(C)CC2CCCCC2)Oc2ccc(NC(=O)Nc3ccc(C(F)(F)F)cc3)cc2CC1=O | -78.6 | 60.4* | 0.2
C[C@@H]1CN([C@H](C)CO)C(=O)c2cccc(NC(=O)CCCCCC(=O)Nc3ccccc3N)c2O[C@@H]1CN(C)S(=O)(=O)c1ccc(F)cc1 | -8.3 | 60.9* | x
COCCOC(=O)N1C(=O)[C@@]2(c3cc(C#CC4(O)CCCCCC4)ccc31)[C@H](c1ccc(O)cc1)N1[C@H](c3ccccc3)[C@H](c3ccccc3)OC(=O)[C@H]1[C@@H]2C(N)=O | x | x | 0.5
CC(C)(C)OC(=O)N1CCC[C@H]1/C=N/NC(=O)c1ccc(C(=O)NO)cc1 | 25.6 | 4.2 | 0.9
Cc1ccc(S(=O)(=O)N(C)C[C@H]2Oc3ccc(NS(=O)(=O)c4ccc(Cl)cc4)cc3CC(=O)N([C@H](C)CO)C[C@H]2C)cc1 | -18.7 | 77.9* | -1.4
O=C(N/N=C\c1cc(Br)ccc1O)c1ccccc1O | -129.1 | 47.5 | x
C[C@@H]1CN([C@@H](C)CO)C(=O)c2cccc(NC(=O)C3CCOCC3)c2O[C@@H]1CN(C)C(=O)Nc1cccc2ccccc12 | 2.0 | -13.0 | -0.5
N#Cc1ccc(/C=N/NC(=O)c2cccc(C(=O)NO)c2)cc1 | 3.3 | -5.6 | -0.7
C[C@H](CO)N1C[C@H](C)[C@H](CN(C)Cc2ccc(Cl)c(Cl)c2)Oc2ccc(NS(=O)(=O)c3ccccc3)cc2CC1=O | -5.2 | 37.5 | 0.3
O=C(N/N=C/c1ccc(-n2ccnc2)cc1)c1ccccn1 | -1.5 | 7.3 | -9.0
C[C@H](CO)N1C[C@H](C)[C@H](CN(C)Cc2ccc(Oc3ccccc3)cc2)Oc2c(NC(=O)c3ccc(-c4nccs4)cc3)cccc2C1=O | -70.2 | 85.6* | x
COc1ccc(S(=O)(=O)Nc2ccc3c(c2)CC(=O)N([C@H](C)CO)C[C@H](C)[C@@H](CN(C)Cc2ccc(Cl)c(Cl)c2)O3)cc1 | x | x | -0.9
C[C@H](CO)N1C[C@H](C)[C@H](CN(C)CC2CCCCC2)Oc2c(NC(=O)c3ccncc3)cccc2C1=O | -4.1 | 52.3 | x
C[C@@H]1CN([C@H](C)CO)C(=O)c2cc(NS(=O)(=O)c3ccc(Cl)cc3)ccc2O[C@H]1CN(C)Cc1ccc(C(F)(F)F)cc1 | -32.4 | 46.6 | 1.4
C[C@H](CO)N1C[C@H](C)[C@@H](CN(C)Cc2ccc(Oc3ccccc3)cc2)Oc2c(NS(=O)(=O)c3ccc(Cl)cc3)cccc2C1=O | -15.4 | 64.9* | x
C[C@H]1CN([C@@H](C)CO)C(=O)c2cccc(NC(=O)c3ccncc3)c2O[C@@H]1CN(C)Cc1ccc(Cl)c(Cl)c1 | -10.0 | 76.9* | -2.3
